One data set in a line: Safety assessments. The data set is classed as in vivo, human (healthy adult subjects). The note with it: healthy subjects. The procedure, abridged:
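Open-label single-centre phase I crossover, healthy adults. Oral H+/K+ ATPase inhibitor 40-mg delayed-release capsule once daily, 1 h before breakfast, days 1–7 and 19–25. Omega-3 ethyl ester 4 g/day as two 1-g capsules twice daily with or after meals, days 12–29. Monitored adverse events, chemistry, hematology, urinalysis, blood pressure, heart rate, respiratory rate, oral temperature and physical examinations.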

In another data set the test system is CYP2C8. The note with it: IPE 4 g/day; cited from earlier work.
Data set [1] concerns the target cytochrome P450 (CYP) 2C19 (Homo sapiens, UniProt P33261). The data set can be described thus: Drug-drug interaction of IPE with omeprazole, a CYP2C19 substrate. The class given is in vivo, human (healthy adult subjects). The conditions noted are these: IPE 4 g/day at steady state, omeprazole 40 mg/day.
The next data set concerns CYP2C9. The note with it: IPE 4 g/day; cited from earlier work.
The subject of another data set is CYP3A4. The note with it: IPE 4 g/day; cited from earlier work.
For a further data set, the system named is serum TG levels. The conditions noted are these: IPE 4 g/day, MARINE and ANCHOR studies; cited from earlier work.
For data set [2] the following is noted: healthy subjects; cited from earlier work.
The format of data set [3] is in vivo, human (healthy adult subjects). The note with it: for K el: omeprazole 40 mg/day, mean (SD), n = 28.
The conditions of data set [4]: cited from earlier work.

Data on three compounds can be found in publication PMC4153963 (Drugs in R&D, 2014).

The structures appear in SMILES notation. Entries after “also recorded” stand apart in the source; their conditions may differ. Like-named read-outs stand apart in the source and are kept apart here. A value given as a limit tells only on which side of the number the result lay.

cytochrome P450 (CYP) 2C19, sequence (P33261 whole entry): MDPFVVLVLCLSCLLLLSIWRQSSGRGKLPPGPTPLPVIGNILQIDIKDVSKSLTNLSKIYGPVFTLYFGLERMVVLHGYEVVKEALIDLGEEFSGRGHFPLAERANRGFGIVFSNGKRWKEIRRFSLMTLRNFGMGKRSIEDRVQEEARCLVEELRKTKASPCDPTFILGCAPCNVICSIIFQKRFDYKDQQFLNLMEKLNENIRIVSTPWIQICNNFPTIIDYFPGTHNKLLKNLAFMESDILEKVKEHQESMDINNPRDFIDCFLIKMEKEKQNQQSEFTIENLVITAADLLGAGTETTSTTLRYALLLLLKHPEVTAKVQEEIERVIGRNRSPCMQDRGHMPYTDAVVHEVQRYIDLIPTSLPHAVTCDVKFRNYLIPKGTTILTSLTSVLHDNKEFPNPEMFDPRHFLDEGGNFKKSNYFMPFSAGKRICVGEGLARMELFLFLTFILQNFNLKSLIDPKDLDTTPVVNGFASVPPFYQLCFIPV

With `CC/C=C\C/C=C\C/C=C\C/C=C\C/C=C\CCCC(=O)OCC` [IPE, eicosapentaenoic acid ethyl ester], the “Safety and tolerability of co-administration of IPE with omeprazole” value in “Safety assessments” (IPE 4 g/day with omeprazole 40 mg/day) is “safe and well tolerated”. The “Effect of IPE on AUC or C max of rosiglitazone (CYP2C8 substrate)” value in the data set with CYP2C8 was “did not display a significant effect”. In data set [1], the “Effect of IPE on AUC0–24 and C max of omeprazole (CYP2C19 substrate)” value is reported as “did not significantly change; also recorded: did not inhibit”. Besides, the “Effect of IPE on AUC or C max of warfarin (CYP2C9 substrate)” value with CYP2C9 is recorded as “did not display a significant effect”. Further, the “Effect of IPE on AUC or C max of atorvastatin (CYP3A4 substrate)” value in the data set with CYP3A4 was “did not display a significant effect”. In addition, in the data set with serum TG levels, the “Effect on LDL-C levels” value was “without significantly increasing” and the “Effect on serum TG levels” value is listed as “significantly reduce”.
Take `COc1ccc2[nH]c([S+]([O-])Cc3ncc(C)c(OC)c3C)nc2c1` (centres unmarked) [Omeprazole]: the Elimination half-life in [2] is 30 to 60 min. Also, in the data set “Safety assessments” (omeprazole 40 mg/day), the “Tolerability of omeprazole alone” value is “well tolerated”. For the same compound, the exposure AUC(0-t) in [3] (human, plasma, po, 40 mg/day) was 3610 ng·h/mL. Besides, the K el in data set [3] (with icosapent ethyl 4 g/day (day 25)) is 0.62 (0.26) L/h; in [3] (without IPE (day 7)), 0.56 (0.22) L/h.
As to `CC/C=C\C/C=C\C/C=C\C/C=C\C/C=C\CCCC(=O)O` [EPA, eicosapentaenoic acid], the “Unesterified fraction of total EPA in plasma” value in [4] is under 1%. Also, the “Time to peak plasma concentrations of EPA” value in data set [4] (following oral dosing of IPE) is “approximately 5 h”.
